The results in this text go back to ChEMBL document CHEMBL1158489, “Synthesis and evaluation of 4-acyl-2-thiazolylhydrazone derivatives for anti-Toxoplasma efficacy in vitro” (J Med Chem, 2009).

Data set [1] deals with Toxoplasma gondii. The data set is described as follows: Antiparasitic activity against Toxoplasma gondii 2F tachyzoites infected in HFF assessed as inhibition of tachyzoite host cell invasion at 25 uM treated 20 mins prior to infection measured after 1 hr using DAPI staining by immunofluorescence microscopy relative to control. It is filed as functional. More on the design: scale not given: the % may be the effect or the level left. In a few lines:
(§1)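 Tachyzoites (strain 2F) preincubated with compound or DMSO (final 25 μM) at room temperature 20 min, then added to HFF monolayers; 1 h at 37 °C, 5% CO2, rinsed and fixed. Red/green sequential staining: attached/extracellular parasites labelled Rb anti-p30 with Alexa Fluor 594 (red), penetrated/intracellular green, host nuclei blue. Penetrated and attached counts compared with DMSO control.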

A short description of data set [2]: Cytotoxicity against human HFF by spectrophotometry. It is filed as cell-based. The settings on record: HFF cells, read-out: TD50 (the source's name).
A short description of data set [3]: Therapeutic index, ratio of TD50 for human HFF to IC50 for Toxoplasma gondii 2F tachyzoites. The following applies: HFF cells and Toxoplasma gondii 2F tachyzoites, read-out: TI.
In data set [4] the test system is Toxoplasma gondii. The experiment in a line: Antiparasitic activity against Toxoplasma gondii 2F tachyzoites infected in HFF assessed as parasite growth inhibition-related decrease in beta-galactosidase activity treated prior to infection measured after 5 days by spectrophotometry. The class given is functional, organism-based. The following applies: 120 h.
Data set [5] has as its system Toxoplasma gondii. The experiment in a line: Antiparasitic activity against Toxoplasma gondii 2F tachyzoites infected in HFF assessed as decrease in parasite penetration and attachment to host cell at 25 uM treated 20 mins prior to infection measured after 1 hr using DAPI staining by immunofluorescence microscopy relative to control. The class given is functional. Also noted: scale not given: the % may be the effect or the level left. In outline:
as §1

The test system of data set [6] is Toxoplasma gondii. The data set is described as follows: Antiparasitic activity against Toxoplasma gondii 2F tachyzoites infected in HFF assessed as inhibition of intracellular parasite replication at 25 uM treated 2 hrs postinfection measured after 26 hrs using DAPI staining by fluorescence microscopy relative to control. The class given is functional, organism-based. In outline: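 HFF monolayers inoculated with tachyzoites, 2 h incubation, then compound (final 25 μM) or DMSO control added to medium. Replication ran 26 h; monolayers fixed, permeabilized, immunolabelled with Rb anti-p30 (SAG1) and goat anti-rabbit Alexa Fluor 594 (red), imaged by fluorescence.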

The source made the active and inactive calls. The rule behind the calls is not given here.

The term IC50 denotes the concentration that inhibits the measured activity by half. In general, IC90 refers to the concentration needed for an effect of 90%. Turning to `CCOC(=O)c1csc(N/N=C2/CCC(C)C2)n1` (centres undefined), in the data set with Toxoplasma gondii [1], the Activity came to 48%. For the same compound, in data set [2], the CC50 is at least 320 µM. In addition, the selectivity ratio in data set [3] stood at 10. In the data set on Toxoplasma gondii [4], the IC50 was 59 µM and the 90% effect concentration (IC90) turned out to be 190 µM.

Consider `CCOC(=O)c1csc(NN=C2CCC(C)CC2)n1` (centres undefined), for which the CC50 in data set [2] was at least 320 µM. The selectivity ratio in data set [3] was determined as 9. For the same compound, in the data set on Toxoplasma gondii [4], the IC50 amounted to 60 µM and the IC90 came to 151 µM.

For `CCOC(=O)c1csc(N/N=C/c2cccc3ccccc23)n1`, in the data set on Toxoplasma gondii [1], the Activity stood at 35%. Also, the Activity in the data set on Toxoplasma gondii [5] came to 47%. In data set [2], the CC50 was at least 320 µM. Also, the selectivity ratio in data set [3] is 11. Further, in the data set with Toxoplasma gondii [4], the IC50 was 52 µM and the IC90 came to 182 µM.

With `CCOC(=O)c1csc(N/N=C(\C)c2ccc3ccccc3c2)n1`, the Activity with Toxoplasma gondii [1] is 45%. Besides, in data set [2], the CC50 was determined as 127 µM. Also, the selectivity ratio in data set [3] came out at 3. In the data set on Toxoplasma gondii [4], the IC50 was 43 µM and the IC90 came out at 88 µM.

Take `CCOC(=O)c1csc(N/N=C(\C)c2cccnc2)n1`: the CC50 in data set [2] was at least 320 µM. Besides, in data set [3], the selectivity ratio turned out to be 17. Further, in the data set on Toxoplasma gondii [4], the IC50 was found to be 34 µM and the IC90 came to 86 µM.

For the compound `CCOC(=O)c1csc(N/N=C/c2c[nH]c3ccccc23)n1`, in data set [2], the CC50 is at least 320 µM. Besides, in data set [3], the selectivity ratio was found to be 2. In the data set with Toxoplasma gondii [4], the IC50 came to 280 µM and the IC90 amounted to 2240 µM.

On to `CCOC(=O)c1csc(N/N=C/c2ccncc2)n1`, for which the Activity with Toxoplasma gondii [1] came out at 49%. The CC50 in data set [2] is at least 320 µM. In addition, the IC50 in the data set with Toxoplasma gondii [4] is at least 320 µM.

In the case of `CCOC(=O)c1csc(N/N=C(\C)c2ccncc2)n1`, the CC50 in data set [2] is at least 320 µM. In data set [3], the selectivity ratio was 9. Moreover, in the data set with Toxoplasma gondii [4], the IC50 stood at 64 µM and the IC90 worked out at 188 µM.

As to `CC1CC/C(=N/Nc2nc(C(=O)O)cs2)C1` (centres undefined), the Activity in the data set on Toxoplasma gondii [1] came out at 47%. The CC50 in data set [2] amounted to 82 µM. In addition, the selectivity ratio in data set [3] is 2. In addition, in the data set with Toxoplasma gondii [4], the IC50 was found to be 38 µM and the IC90 came out at 70 µM.

With `CCOC(=O)c1csc(N/N=C2/CCCC2C)n1` (centres undefined), in data set [2], the CC50 is at least 320 µM. Also, in data set [3], the selectivity ratio is 4. For the same compound, in the data set on Toxoplasma gondii [4], the IC50 amounted to 130 µM and the IC90 came out at 248 µM.

`CCOC(=O)c1csc(N/N=C/c2cccs2)n1`: the CC50 in data set [2] is at least 320 µM. Moreover, the IC50 with Toxoplasma gondii [4] was at least 320 µM.

Regarding `CCOC(=O)c1csc(NN=C2CCCC2)n1`, in data set [2], the CC50 is at least 320 µM. In addition, the selectivity ratio in data set [3] was determined as 6. Further, in the data set with Toxoplasma gondii [4], the IC50 is 92 µM and the IC90 stood at 239 µM.

For `CC1CCC/C(=N/Nc2nc(C(=O)O)cs2)C1` (centres undefined), the CC50 in data set [2] was at least 320 µM. Moreover, the IC50 in the data set with Toxoplasma gondii [4] is at least 320 µM.

Regarding `CCOC(=O)c1csc(NN=C2CCCCCC2)n1`, the CC50 in data set [2] was at least 320 µM. Further, the selectivity ratio in data set [3] stood at 7. Further, in the data set with Toxoplasma gondii [4], the IC50 came to 77 µM and the IC90 worked out at 226 µM.

In the case of `CCOC(=O)c1csc(NN=C2CCCCC2)n1`, in the data set on Toxoplasma gondii [1], the Activity was 45%. Also, the CC50 in data set [2] was at least 320 µM. The selectivity ratio in data set [3] amounted to 4. In the data set on Toxoplasma gondii [4], the IC50 stood at 160 µM and the IC90 came to 638 µM.

Turning to `CC1CCC/C1=N/Nc1nc(C(=O)O)cs1` (centres undefined), in data set [2], the CC50 was at least 320 µM. For the same compound, the IC50 in the data set on Toxoplasma gondii [4] is at least 320 µM.

With `CC1CCCC/C1=N/Nc1nc(C(=O)O)cs1` (centres undefined), the CC50 in data set [2] was at least 320 µM. For the same compound, the selectivity ratio in data set [3] was 4. In addition, in the data set on Toxoplasma gondii [4], the IC50 came to 128 µM and the IC90 was 310 µM.

Regarding `CCOC(=O)c1csc(N/N=C/c2ccc3c(c2)OCO3)n1`, in data set [2], the CC50 was at least 320 µM. In addition, in data set [3], the selectivity ratio was found to be 1. In the data set with Toxoplasma gondii [4], the IC50 stood at 479 µM and the IC90 was 2590 µM.

For the compound `CCOC(=O)c1csc(N/N=C(\C)c2ccccn2)n1`, the Activity in the data set on Toxoplasma gondii [1] worked out at 147%. Further, the result in the data set on Toxoplasma gondii [6] was Active. For the same compound, the CC50 in data set [2] stood at 6 µM. Moreover, in data set [3], the selectivity ratio was 2. For the same compound, in the data set with Toxoplasma gondii [4], the IC50 amounted to 3 µM and the 90% effect concentration (IC90) came to 7 µM.

Turning to `CC1CCC(=NNc2nc(C(=O)O)cs2)CC1` (centres undefined), the CC50 in data set [2] is at least 320 µM. The IC50 with Toxoplasma gondii [4] is at least 320 µM.

As to `O=C(O)c1csc(NN=C2CCCCCC2)n1`, the CC50 in data set [2] is at least 320 µM. The selectivity ratio in data set [3] worked out at 3. In the data set on Toxoplasma gondii [4], the IC50 was 179 µM and the IC90 amounted to 3870 µM.

As to `O=C(O)c1csc(NN=C2CCCC2)n1`, the Activity with Toxoplasma gondii [5] came out at 47%. Further, the CC50 in data set [2] was at least 320 µM. For the same compound, the IC50 in the data set on Toxoplasma gondii [4] was at least 320 µM.

On to `CCOC(=O)c1csc(N/N=C(\C)c2ccco2)n1`, for which the CC50 in data set [2] amounted to 241 µM. Moreover, in data set [3], the selectivity ratio came out at 5. In the data set on Toxoplasma gondii [4], the IC50 came out at 49 µM and the IC90 stood at 161 µM.

For the compound `CCOC(=O)c1csc(N/N=C(\C)c2cc3ccccc3oc2=O)n1`, the CC50 in data set [2] is at least 320 µM. Besides, the selectivity ratio in data set [3] was found to be 27. In the data set with Toxoplasma gondii [4], the IC50 came to 21 µM and the IC90 amounted to 55 µM.

With `CCOC(=O)c1csc(N/N=C2/CCCC(C)C2)n1` (centres undefined), in the data set on Toxoplasma gondii [1], the Activity was 48%. The CC50 in data set [2] was 84 µM. The selectivity ratio in data set [3] amounted to 6. In addition, in the data set on Toxoplasma gondii [4], the IC50 came out at 15 µM and the IC90 stood at 46 µM.

As to `CCOC(=O)c1csc(N/N=C/c2ccco2)n1`, in data set [2], the CC50 was at least 320 µM. The IC50 in the data set with Toxoplasma gondii [4] is at least 320 µM.

Take `CCOC(=O)c1csc(N/N=C(\C)c2cccs2)n1`: the CC50 in data set [2] was at least 320 µM. The selectivity ratio in data set [3] turned out to be 15. In addition, in the data set with Toxoplasma gondii [4], the IC50 is 37 µM and the IC90 turned out to be 136 µM.

In the case of `O=C(O)c1csc(NN=C2CCCCC2)n1`, the Activity in the data set with Toxoplasma gondii [1] amounted to 45%. Also, the CC50 in data set [2] is at least 320 µM. Besides, the IC50 with Toxoplasma gondii [4] is at least 320 µM.

In the case of `CCOC(=O)c1csc(N/N=C2/CCCCC2C)n1` (centres undefined), the CC50 in data set [2] was at least 320 µM. For the same compound, the selectivity ratio in data set [3] stood at 3. Moreover, in the data set on Toxoplasma gondii [4], the IC50 stood at 185 µM and the IC90 amounted to 508 µM.

As for `COc1cc(Cc2cnc(N)nc2N)cc(OC)c1OC` [TRIMETHOPRIM], the CC50 in data set [2] is at least 320 µM. Also, in data set [3], the selectivity ratio was 41. Moreover, in the data set on Toxoplasma gondii [4], the IC50 amounted to 14 µM.

With `CCOC(=O)c1csc(N/N=C/c2cccnc2)n1`, the CC50 in data set [2] was at least 320 µM. The selectivity ratio in data set [3] was 4. In addition, in the data set with Toxoplasma gondii [4], the IC50 was determined as 162 µM and the IC90 was 398 µM.
